The text below walks through data of PubChem BioAssay AID493037 (Johns Hopkins Ion Channel Center, 2011).

Sequence of Potassium voltage-gated channel subfamily KQT member 2 (Rattus norvegicus) (O88943 whole entry, looked up): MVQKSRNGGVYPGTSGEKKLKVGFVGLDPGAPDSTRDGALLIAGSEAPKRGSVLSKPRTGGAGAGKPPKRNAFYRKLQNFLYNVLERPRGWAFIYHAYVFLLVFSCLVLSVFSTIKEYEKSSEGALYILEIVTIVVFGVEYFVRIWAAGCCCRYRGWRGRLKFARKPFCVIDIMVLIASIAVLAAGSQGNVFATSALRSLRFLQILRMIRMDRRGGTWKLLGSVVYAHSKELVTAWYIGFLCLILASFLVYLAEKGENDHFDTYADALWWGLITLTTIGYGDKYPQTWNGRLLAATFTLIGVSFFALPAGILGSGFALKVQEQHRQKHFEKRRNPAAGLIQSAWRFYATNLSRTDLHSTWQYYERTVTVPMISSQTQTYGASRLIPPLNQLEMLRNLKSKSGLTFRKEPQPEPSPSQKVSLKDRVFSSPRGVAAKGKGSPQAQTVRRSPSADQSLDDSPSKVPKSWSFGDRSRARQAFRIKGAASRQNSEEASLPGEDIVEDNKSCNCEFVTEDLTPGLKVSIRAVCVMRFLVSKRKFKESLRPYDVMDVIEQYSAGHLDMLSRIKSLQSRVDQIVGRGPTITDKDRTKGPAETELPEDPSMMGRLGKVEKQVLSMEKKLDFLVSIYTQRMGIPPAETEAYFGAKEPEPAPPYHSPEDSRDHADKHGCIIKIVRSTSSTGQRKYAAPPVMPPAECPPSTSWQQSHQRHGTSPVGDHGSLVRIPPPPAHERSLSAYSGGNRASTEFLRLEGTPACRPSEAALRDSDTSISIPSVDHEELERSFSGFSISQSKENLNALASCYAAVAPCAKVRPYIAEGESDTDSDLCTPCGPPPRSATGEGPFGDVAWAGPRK

The target of the assay is Potassium voltage-gated channel subfamily KQT member 2 (Rattus norvegicus) (UniProt O88943). Briefly: rat KCNQ2 channel activators, dose response, cell-based, FluxOR thallium flux, mode of action (AID 493037). Particulars: KCNQ2-expressing cells, FluxOR thallium flux fluorescence. The procedure, abridged:
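Assay system: CHO cells expressing KCNQ2 potassium channel, loaded with FluxOR dye | Also added: Potassium sulfate plus thallium sulfate stimulus, 12.5 mM each in 5x stock | Incubation: 20 min compound pre-incubation, room temperature | Technique: FluxOR thallium-flux fluorescence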
Take `Cc1ccc(C)c(NC(=O)C2CC3CCC2C3)c1` (stereo not given): the half-maximal effective concentration (EC50) is 1050 nM.
Take `Cc1cccc(C)c1NC(=O)C1CC2CCC1C2` (stereo not given): the EC50 was 2050 nM.
On to `Cc1cc(C)c(NC(=O)CC(C)(C)C)c(Cl)c1`, for which the EC50 is 2100 nM.
The same measure for `CCCCC(=O)Nc1c(C)cc(C)cc1Cl`: 3750 nM; for `Cc1cc(C)c(NC(=O)C2CC3CCC2C3)c(C)c1` (stereo not given): 359 nM.
